Read-outs that look alike come from different tables or passages of the source.
Experiments:
[1] = Potentiometric determination of complex formation constants; format: physicochemical; conditions: I = 0.15 mol dm^−3 NaCl
In short: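 Test ligand in 3 × 10−3 mol dm−3 HCl with 0.15 mol dm−3 NaCl, in fresh DI water, titrated with carbonate-free 0.1 mol dm−3 NaOH. Runs: acid alone, ligand alone, and ligand plus Fe(III) at 3 × 10−3, 1.5 × 10−3 or 1 × 10−3 mol dm−3 (metal:ligand 1:1, 1:2, 1:3). Water bath ±0.1 °C, pH glass electrode, pH 2–11, triplicate. Log β refined jointly from the three ratios.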

[2] = Thermodynamic properties of iron; format: physicochemical; conditions: I = 0.15 mol dm^−3 NaCl
In short: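 Log β came from potentiometric titrations at 25, 37 and 40 °C in 0.15 mol dm−3 NaCl. ΔG was computed as −2.303RT log10 β. ΔH and ΔS per species were taken as the slope and intercept, respectively, of a Van't Hoff plot across the three temperatures. Units: ΔG and ΔH in kJ mol−1, ΔS in kJ mol−1 K−1.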

[3] = Potentiometric titration, protonation constants; format: physicochemical; conditions: I = 0.15 mol dm^−3 NaCl
[4] = cited from earlier work
[5] = 298.15 K and 0.05 M, ref Gergely et al. 21
[6] = 298.15 K and 0.15 mol dm^−3 NaNO3, ref Angkawijaya et al. 22

SMILES: NCC(=O)O [Gly, glycine]
- log β ([1]; complex [MA2H−2], 25 °C): 6.54(5)
- log β ([1]; complex [MA2H−2], 37 °C): 7.55(4)
- log β ([1]; complex [MA2H−2], 40 °C): 8.17(8)
- log β ([1]; complex [MA2H−3], 25 °C): −4.65(11)
- log β ([1]; complex [MA2H−3], 37 °C): −2.95(5)
- log β ([1]; complex [MA2H−3], 40 °C): −1.57(9)
- log β ([1]; complex [MA2H−4], 40 °C): −11.78(10)
- log β ([1]; complex [MA2], 25 °C): 19.10(11)
- log β ([1]; complex [MA2], 37 °C): 19.54(10)
- log β ([1]; complex [MA2], 40 °C): 19.72(13)
- log β ([1]; complex [MA3], 25 °C): 27.59(9)
- log β ([1]; complex [MA3], 37 °C): 28.35(3)
- log β ([1]; complex [MA3], 40 °C): 28.49(14)
- log β ([1]; complex [MAH−1], 25 °C): 6.21(2)
- log β ([1]; complex [MAH−1], 37 °C): 6.63(2)
- log β ([1]; complex [MAH−1], 40 °C): 6.75(5)
- log β ([1]; complex [MAH−2], 25 °C): 2.32(2)
- log β ([1]; complex [MAH−2], 37 °C): 3.34(3)
- log β ([1]; complex [MAH−2], 40 °C): 3.78(8)
- log β ([1]; complex [MA], 25 °C): 9.17(6)
- log β ([1]; complex [MA], 37 °C): 9.59(3)
- log β ([1]; complex [MA], 40 °C): 9.89(11)
- −ΔG ([2]; complex [MA2H−2], 25 °C): 8.927 kcal/mol
- −ΔG ([2]; complex [MA2H−2], 37 °C): 10.71 kcal/mol
- −ΔG ([2]; complex [MA2H−2], 40 °C): 11.71 kcal/mol
- ΔH ([2]; complex [MA2H−2]): 43.332 kcal/mol
- ΔS ([2]; complex [MA2H−2]): −0.73 kJ mol^−1 K^−1
- −ΔG ([2]; complex [MA2H−3], 25 °C): -6.341 kcal/mol
- −ΔG ([2]; complex [MA2H−3], 37 °C): -4.185 kcal/mol
- −ΔG ([2]; complex [MA2H−3], 40 °C): -2.25 kcal/mol
- ΔH ([2]; complex [MA2H−3]): 79.802 kcal/mol
- ΔS ([2]; complex [MA2H−3]): −1.20 kJ mol^−1 K^−1
- −ΔG ([2]; complex [MA2], 25 °C): 26.104 kcal/mol
- −ΔG ([2]; complex [MA2], 37 °C): 27.727 kcal/mol
- −ΔG ([2]; complex [MA2], 40 °C): 28.265 kcal/mol
- ΔH ([2]; complex [MA2]): 16.12 kcal/mol
- ΔS ([2]; complex [MA2]): −0.59 kJ mol^−1 K^−1
- −ΔG ([2]; complex [MA3], 25 °C): 37.639 kcal/mol
- −ΔG ([2]; complex [MA3], 37 °C): 40.244 kcal/mol
- −ΔG ([2]; complex [MA3], 40 °C): 40.827 kcal/mol
- ΔH ([2]; complex [MA3]): 26.109 kcal/mol
- ΔS ([2]; complex [MA3]): −0.89 kJ mol^−1 K^−1
- −ΔG ([2]; complex [MAH−1], 25 °C): 8.475 kcal/mol
- −ΔG ([2]; complex [MAH−1], 37 °C): 9.405 kcal/mol
- −ΔG ([2]; complex [MAH−1], 40 °C): 9.68 kcal/mol
- ΔH ([2]; complex [MAH−1]): 15.23 kcal/mol
- ΔS ([2]; complex [MAH−1]): −0.33 kJ mol^−1 K^−1
- −ΔG ([2]; complex [MAH−2], 25 °C): 3.172 kcal/mol
- −ΔG ([2]; complex [MAH−2], 37 °C): 4.739 kcal/mol
- −ΔG ([2]; complex [MAH−2], 40 °C): 5.416 kcal/mol
- ΔH ([2]; complex [MAH−2]): 39.888 kcal/mol
- ΔS ([2]; complex [MAH−2]): −0.60 kJ mol^−1 K^−1
- −ΔG ([2]; complex [MA], 25 °C): 12.51 kcal/mol
- −ΔG ([2]; complex [MA], 37 °C): 13.61 kcal/mol
- −ΔG ([2]; complex [MA], 40 °C): 14.18 kcal/mol
- ΔH ([2]; complex [MA]): 19.01 kcal/mol
- ΔS ([2]; complex [MA]): −0.44 kJ mol^−1 K^−1
- pKa1 ([3]; 25 °C): 2.51(7)
- pKa2 ([3]; 25 °C): 9.68(3)
- pKa1 ([3]; 37 °C): <2
- pKa2 ([3]; 37 °C): 9.37(1)
- pKa1 ([3]; 40 °C): <2
- pKa2 ([3]; 40 °C): 9.27(2)
- pKa1 [4, 5]: 2.33
- pKa2 [4, 5]: 9.61
- pKa1 [4, 6]: 2.32
- pKa2 [4, 6]: 9.62

SMILES: O=C(O)[C@@H]1CCCN1 [Pro, reference compound]
- pKa1 ([4]; ref Zhu et al. 23): 1.99

Reference: paper PMC9083272 (RSC Advances, 2018)
